Measured values taken from publication PMC9540525 (Cancer, 2022).

Legend:
[1] = tested on: advanced or unresectable solid tumors, including NENs and R/R NHL; assay: Phase 1 study CC-90011-ST-001: efficacy; assay type: in vivo, human
Outline: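 Phase 1 open-label multicenter study; adults with advanced NENs or R/R NHL. Test compound given orally once weekly in 28-day cycles (expansion: 60 mg); reductions and interruptions of up to 4 weeks allowed. Investigator-assessed response: RECIST 1.1 (solid tumors), IWG (NHL), PCWG3 (neuroendocrine prostate); FDG PET or PET/CT confirmed CR in FDG-avid tumors. Two-sided 95% Clopper–Pearson CIs; Kaplan–Meier medians.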

[2] = Phase 1 study: plasma pharmacokinetics, noncompartmental analysis; assay type: in vivo, human
[3] = tested on: solid tumor cell lines, including small cell lung cancer, and acute myeloid leukemia cell lines; details: solid tumor cell lines incl. SCLC, and AML cell lines; cited from earlier work
[4] = tested on: patient‐derived xenograft models; details: cited from earlier work

Compound: COc1ccc(-c2c(-c3ccc(C#N)c(F)c3)nc(N3CCC(N)CC3)n(C)c2=O)cc1F [CC‐90011]
- Best overall response: CR ([1]; dose escalation, n = 50): 1 (2.0) no. (%)
- Best overall response: NE ([1]; dose escalation, n = 50): 4 (8.0) no. (%)
- Best overall response: PD ([1]; dose escalation, n = 50): 22 (44.0) no. (%)
- Best overall response: PR ([1]; dose escalation, n = 50): 1 (2.0) no. (%)
- Best overall response: SD ([1]; dose escalation, n = 50): 22 (44.0) no. (%)
- Best overall response: SD ≥4 months ([1]; dose escalation, n = 50): 8 (16.0) no. (%)
- CBR [95% CI] ([1]; dose escalation, n = 50): 20 [10.0–33.7] %
- ORR [95% CI] ([1]; dose escalation, n = 50): 4 [0.5–13.7] %
- mOS [95% CI] ([1]; dose escalation, n = 50): 7.8 [6.1–20.1] months
- mPFS [95% CI] ([1]; dose escalation, n = 50): 3.4 [1.7–3.7] months
- patients with NENs with SD lasting ≥6 months / >6 months ([1]; dose escalation, grade ≥2 NENs): seven
- treatment cycle in which the patient with CR was still ongoing ([1]; dose escalation, one patient with R/R MZL, as of April 2022): 58 cycle
- patients with bronchial NENs with SD after nine or more cycles ([1]; dose expansion): three
- Best overall response: CR ([1]; dose expansion, n=19): 0 (0.0) no. (%)
- Best overall response: NE ([1]; dose expansion, n=19): 2 (11.0) no. (%)
- Best overall response: PD ([1]; dose expansion, n=19): 7 (37.0) no. (%)
- Best overall response: PR ([1]; dose expansion, n=19): 0 (0.0) no. (%)
- CBR [95% CI] ([1]; dose expansion, n=19): 37 [16.3–61.6] %
- ORR [95% CI] ([1]; dose expansion, n=19): 0 [0.0–17.6] %
- mOS [95% CI] ([1]; dose expansion, n=19): 15.6 [7.0, NE] months
- mPFS [95% CI] ([1]; dose expansion, n=19): 1.8 [1.1–5.4] months
- treatment cycle in which the patient with SD was still ongoing ([1]; dose expansion, one patient with bronchial NENs, as of April 2022): 46 cycle
- median PFS ([1]; patients with bronchial NENs): 4.6 months
- accumulation with repeat dosing based on the AUC ([2]; dose expansion, 60 mg once per week): Negligible accumulation
- time of peak CC-90011 concentration after treatment, approximate median ([2]; dose expansion, NEN, n = 16, 60 mg once per week): ~4 h
- terminal half-life ([2]; in words): long terminal half‐life
- antiproliferative activity in vitro [3]: has antiproliferative activity in various solid tumor cell lines in vitro
- antiproliferative activity in patient-derived xenograft models [4]: demonstrated antiproliferative activity
